According to article PMC8056934 (Journal of Applied Glycoscience, 2017):
“Also recorded” adds a separate entry of the source.

Tests used:
pyranose oxidase (P2O) = pyranose oxidase (P2O) (Trametes versicolor, UniProt P79076); assay: Measurement of P2O activity; assay type: biochemical, Coriolus sp.; details: for Km: P2O, LG: linear S–V relationship between 4 and 40 mM
[1] = Solubility in aqueous solution; assay type: physicochemical; details: aqueous solution / reaction mixture
[2] = Stability of 3ketoLG in acid; assay type: physicochemical; details: 100 °C, 1 h
In short: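 Test ketosugar at 10 mM is dissolved in HCl (1, 10 or 100 mM) and held at 100 °C for 1 h. After cooling, samples are diluted 1:20 in water. Remaining ketosugar is quantified by HPLC (50 µL injection) on a KS-801 column with water eluent and charged-aerosol detection.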

[3] = Heat treatment of 3ketoLG and 3ketoMeβGlc in sodium phosphate buffer, HPLC; assay type: physicochemical; details: sodium phosphate buffer 50 mM, pH 8.0, 60 min at 60 °C
In short: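 Samples are analysed by HPLC on a Shodex SUGAR KS-801 column (8.0 × 300 mm). Water is the eluent at 1 mL/min and 60 °C, with corona charged-aerosol detection. Chromatograms taken before and after heat treatment are compared.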

[4] = Stability of 3ketoLG in buffer; assay type: physicochemical; details: for k: 10 mM 3ketoLG; for Ea: linear regression of the Arrhenius equation
In short: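 Ketosugar is incubated at 30–70 °C in 50 mM sodium phosphate or 50 mM sodium acetate (pH 4.0, 5.0) buffers. At each time point, aliquots are diluted 1:20 into 1 mM acetic acid and quantified by HPLC. k comes from a single-exponential fit of the time course, and t1/2 = ln2/k. Ea at each pH comes from linear Arrhenius regression.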

[5] = 30 °C and pH 7.0; cited from earlier work
[6] = substrate 10 mM, 30 °C, MOPS-Na buffer 25 mM, pH 7.5

In the case of `O[C@@H]1[C@@H](O)[C@@H]2OC[C@@H](O2)[C@H]1O` [LG, 1,6-anhydro-β-D-glucopyranose], the Km (pyranose oxidase (P2O)) was greater than 40000 µM and the “Specific activity of P2O” value (pyranose oxidase (P2O); [6]) was 0.018 U/mg-solid.
In the case of `O=C[C@H](O)[C@@H](O)[C@H](O[C@@H]1O[C@H](CO)[C@@H](O)[C@H](O)[C@H]1O)[C@H](O)CO` [cellobiose], the “Oxidation by P2O” value (pyranose oxidase (P2O)) was “did not oxidize”.
With `O=C1[C@@H](O)[C@@H]2OC[C@@H](O2)[C@H]1O` [3ketoLG, 1,6-anhydro-β-D-ribo-hexopyranos-3-ulose] the Solubility [1] was “poor solubility; also recorded: low solubility”, the “Decrease of 3ketoLG” value ([2]; 1 mM HCl) was “No significant decrease” and the 3ketoLG remained ([2]; 100 mM HCl) was greater than 90%. The “Change on heat treatment (HPLC)” value [3] was “significantly decreased”, the k ([4]; pH 4.0, 70 °C, sodium acetate buffer 50 mM) was 0.062 ± 0.002 h⁻¹ and the k ([4]; pH 5.0, 70 °C, sodium acetate buffer 50 mM) was 0.20 ± 0.01 h⁻¹. It also gave a k ([4]; pH 6.0, 40 °C, sodium phosphate buffer 50 mM) of 0.028 ± 0.003 h⁻¹, a k ([4]; pH 6.0, 50 °C, sodium phosphate buffer 50 mM) of 0.085 ± 0.005 h⁻¹ and a k ([4]; pH 6.0, 60 °C, sodium phosphate buffer 50 mM) of 0.32 ± 0.04 h⁻¹. It also gave a k ([4]; pH 6.0, 70 °C, sodium phosphate buffer 50 mM) of 1.0 ± 0.1 h⁻¹, an Ea ([4]; pH 6.0) of 26.1 kcal/mol and a k ([4]; pH 7.0, 30 °C, sodium phosphate buffer 50 mM) of 0.043 ± 0.003 h⁻¹. It also gave a k ([4]; pH 7.0, 40 °C, sodium phosphate buffer 50 mM) of 0.13 ± 0.01 h⁻¹, a k ([4]; pH 7.0, 50 °C, sodium phosphate buffer 50 mM) of 0.33 ± 0.02 h⁻¹ and a k ([4]; pH 7.0, 60 °C, sodium phosphate buffer 50 mM) of 1.7 ± 0.1 h⁻¹. It also gave a k ([4]; pH 7.0, 70 °C, sodium phosphate buffer 50 mM) of 4.4 ± 0.1 h⁻¹, an Ea ([4]; pH 7.0) of 24.4 kcal/mol and a k ([4]; pH 8.0, 30 °C, sodium phosphate buffer 50 mM) of 0.083 ± 0.005 h⁻¹. For the same compound, the k ([4]; pH 8.0, 40 °C, sodium phosphate buffer 50 mM) was 0.21 ± 0.02 h⁻¹, the k ([4]; pH 8.0, 50 °C, sodium phosphate buffer 50 mM) was 0.57 ± 0.03 h⁻¹ and the k ([4]; pH 8.0, 60 °C, sodium phosphate buffer 50 mM) was 3.0 ± 0.1 h⁻¹. The k ([4]; pH 8.0, 70 °C, sodium phosphate buffer 50 mM) was 9.1 ± 0.4 h⁻¹ and the Ea ([4]; pH 8.0) was 24.9 kcal/mol.
For `COC1OC(CO)C(O)C(O)C1O` [methyl-α-D-glucopyrnaoside], the “Oxidation by P2O” value (pyranose oxidase (P2O)) was “did not oxidize”.
In the case of `OC[C@H]1OC(O)[C@H](O)[C@@H](O)[C@@H]1O` (stereo partly drawn) [D-glucose], the Km (pyranose oxidase (P2O)) was 1000 µM, the “Specific activity of P2O” value (pyranose oxidase (P2O); [6]) was 5.1 U/mg-solid and the “Specific activity of P2O relative to D-glucose” value (pyranose oxidase (P2O); substrate 10 mM, 30 °C, MOPS-Na buffer 25 mM, pH 7.5, D-glucose = 100 %) was 100%.
In the case of `O=C1CO[C@H](CO)[C@@H](O[C@@H]2O[C@H](CO)[C@@H](O)[C@H](O)[C@H]2O)[C@@H]1O` [1,5-anhydro-4-O-β-D-glucopyranosyl-D-fructose], the half-life [5] is given as 17 h.
